Measurements published in ChEMBL document CHEMBL2401625, “Synthesis and evaluation of pharmacological properties of some new xanthone derivatives with piperazine moiety” (Bioorg Med Chem Lett, 2013).
Active and inactive are the calls of the source. The calls are words filed in the database; no cut-off is given here.

Key:
[1] = target: 5-hydroxytryptamine receptor 6 (Homo sapiens, UniProt P50406); experiment: Displacement of [3H]LSD from human 5HT6 receptor expressed in HEK293 cells after 1 hr; format: cell-based
Sequence of 5-hydroxytryptamine receptor 6 (P50406 whole entry): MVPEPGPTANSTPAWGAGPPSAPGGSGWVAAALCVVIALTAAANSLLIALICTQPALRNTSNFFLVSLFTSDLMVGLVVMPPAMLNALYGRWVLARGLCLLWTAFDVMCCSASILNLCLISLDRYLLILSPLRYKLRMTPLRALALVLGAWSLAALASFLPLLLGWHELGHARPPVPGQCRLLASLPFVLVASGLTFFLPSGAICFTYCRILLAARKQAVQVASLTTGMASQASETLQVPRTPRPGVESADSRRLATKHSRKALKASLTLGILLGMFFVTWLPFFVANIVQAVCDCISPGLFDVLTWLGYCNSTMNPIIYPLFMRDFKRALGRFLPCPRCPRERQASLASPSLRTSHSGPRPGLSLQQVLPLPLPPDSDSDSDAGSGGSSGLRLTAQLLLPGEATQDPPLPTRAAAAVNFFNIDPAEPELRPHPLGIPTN

Rattus norvegicus [2] = species on record: Rattus norvegicus; experiment: Displacement of [3H]CGP-12177 from beta1-adrenergic receptor in rat cerebral cortex at 50 uM after 60 mins by scintillation counting; format: tissue-based
[3] = target: T1, 5-hydroxytryptamine receptor 1A (Homo sapiens, UniProt P08908); experiment: Displacement of [3H]8-OH-DPAT from human 5HT1A receptor expressed in HEK293 cells after 1 hr; format: cell-based
T1 sequence (P08908 whole entry): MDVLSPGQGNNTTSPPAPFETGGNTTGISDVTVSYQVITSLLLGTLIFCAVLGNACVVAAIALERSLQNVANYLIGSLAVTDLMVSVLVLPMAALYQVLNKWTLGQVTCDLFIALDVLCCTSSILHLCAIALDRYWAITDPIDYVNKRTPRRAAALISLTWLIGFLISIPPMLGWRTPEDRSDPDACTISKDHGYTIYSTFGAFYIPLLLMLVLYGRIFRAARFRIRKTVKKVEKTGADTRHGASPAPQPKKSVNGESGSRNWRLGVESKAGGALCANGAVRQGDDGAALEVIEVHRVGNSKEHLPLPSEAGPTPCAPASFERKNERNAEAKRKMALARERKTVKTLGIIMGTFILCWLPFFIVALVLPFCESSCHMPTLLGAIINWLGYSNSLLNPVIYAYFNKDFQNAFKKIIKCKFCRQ

[4] = target: 5-hydroxytryptamine receptor 7 (Homo sapiens, UniProt P34969); experiment: Displacement of [3H]5-CT from human 5HT7b receptor expressed in HEK293 cells after 1 hr; format: cell-based
Sequence of 5-hydroxytryptamine receptor 7 (P34969 whole entry): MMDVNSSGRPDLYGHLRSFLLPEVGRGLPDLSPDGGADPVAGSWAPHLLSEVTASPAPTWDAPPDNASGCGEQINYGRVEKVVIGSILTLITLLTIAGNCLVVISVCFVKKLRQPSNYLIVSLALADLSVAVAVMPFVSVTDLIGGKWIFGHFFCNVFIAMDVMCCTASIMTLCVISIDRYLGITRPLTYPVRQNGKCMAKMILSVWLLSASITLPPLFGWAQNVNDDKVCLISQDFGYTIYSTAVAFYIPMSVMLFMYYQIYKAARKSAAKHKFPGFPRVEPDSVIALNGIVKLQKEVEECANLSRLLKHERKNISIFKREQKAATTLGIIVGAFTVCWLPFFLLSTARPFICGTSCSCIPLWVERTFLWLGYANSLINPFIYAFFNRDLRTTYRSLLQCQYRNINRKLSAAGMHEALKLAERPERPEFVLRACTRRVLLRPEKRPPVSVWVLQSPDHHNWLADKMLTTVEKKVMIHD

[5] = target: T2, Adrenergic receptor alpha-1 (Rattus norvegicus, UniProt P15823+P23944+P43140); experiment: Displacement of [3H]prazosin from alpha1-adrenergic receptor in rat cerebral cortex after 30 mins by scintillation counting; format: tissue-based
T2 sequence (P15823 whole entry): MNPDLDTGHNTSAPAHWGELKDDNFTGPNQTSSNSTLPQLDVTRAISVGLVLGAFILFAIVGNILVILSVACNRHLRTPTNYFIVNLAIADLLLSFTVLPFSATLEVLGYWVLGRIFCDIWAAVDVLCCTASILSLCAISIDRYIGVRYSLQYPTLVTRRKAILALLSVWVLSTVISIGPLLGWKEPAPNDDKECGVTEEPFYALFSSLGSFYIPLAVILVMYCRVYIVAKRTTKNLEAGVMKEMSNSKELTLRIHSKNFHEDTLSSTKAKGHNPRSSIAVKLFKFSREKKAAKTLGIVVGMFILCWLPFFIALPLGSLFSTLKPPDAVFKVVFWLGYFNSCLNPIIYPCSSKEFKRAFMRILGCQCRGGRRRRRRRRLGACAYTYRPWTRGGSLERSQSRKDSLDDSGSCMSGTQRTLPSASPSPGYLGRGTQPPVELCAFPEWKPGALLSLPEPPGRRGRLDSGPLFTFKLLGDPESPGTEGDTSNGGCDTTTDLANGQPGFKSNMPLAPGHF
T2 sequence (P23944 whole entry): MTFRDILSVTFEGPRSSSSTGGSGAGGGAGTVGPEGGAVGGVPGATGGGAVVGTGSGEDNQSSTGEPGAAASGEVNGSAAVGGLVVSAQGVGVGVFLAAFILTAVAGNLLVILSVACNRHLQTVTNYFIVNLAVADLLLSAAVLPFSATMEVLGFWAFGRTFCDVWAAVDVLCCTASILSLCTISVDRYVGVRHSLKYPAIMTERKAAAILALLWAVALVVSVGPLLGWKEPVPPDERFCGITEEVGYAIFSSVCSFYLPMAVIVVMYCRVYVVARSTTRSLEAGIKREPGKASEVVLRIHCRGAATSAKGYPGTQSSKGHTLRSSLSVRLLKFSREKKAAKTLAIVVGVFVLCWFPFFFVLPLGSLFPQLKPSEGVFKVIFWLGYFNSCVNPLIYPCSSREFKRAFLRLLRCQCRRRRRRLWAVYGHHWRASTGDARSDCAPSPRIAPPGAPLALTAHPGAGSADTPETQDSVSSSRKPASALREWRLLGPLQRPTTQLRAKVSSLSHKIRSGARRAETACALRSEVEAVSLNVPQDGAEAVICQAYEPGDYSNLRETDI
T2 sequence (P43140 whole entry): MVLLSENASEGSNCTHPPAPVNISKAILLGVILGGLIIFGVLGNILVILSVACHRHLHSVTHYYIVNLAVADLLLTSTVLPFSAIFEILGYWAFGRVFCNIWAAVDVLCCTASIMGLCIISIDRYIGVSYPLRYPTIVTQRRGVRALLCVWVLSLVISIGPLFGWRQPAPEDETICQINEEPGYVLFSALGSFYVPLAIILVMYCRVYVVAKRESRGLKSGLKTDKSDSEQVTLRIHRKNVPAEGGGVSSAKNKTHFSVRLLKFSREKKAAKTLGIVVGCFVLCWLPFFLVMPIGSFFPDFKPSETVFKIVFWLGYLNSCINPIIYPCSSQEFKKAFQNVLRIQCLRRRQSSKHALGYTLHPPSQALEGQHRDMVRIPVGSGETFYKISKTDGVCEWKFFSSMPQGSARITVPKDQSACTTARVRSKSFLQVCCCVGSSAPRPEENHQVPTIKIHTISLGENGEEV
In short: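 Radioligand binding on rat brain tissue membranes, run in 96-well format. [3H]prazosin was used for α1 (n = 2) and [3H]CGP-12177 for β1 (n = 2). Ki was calculated by the Cheng–Prusoff equation.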

Mus musculus [6] = experiment: Anticonvulsant activity in CF1 mouse assessed as protection against subcutaneous metrazole-induced seizures at 30 mg/kg, ip after 4 hrs; format: functional, organism-based; parameters: dose 30 mg/kg
In short: (§1)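 Mice given compound i.p. at 30, 100 or 300 mg/kg and tested 0.5 or 4 h after dosing. Seizures were induced by maximal electroshock (MES) or subcutaneous metrazole (ScMet). Prevention of seizures counts as protection. Result is recorded as number of animals protected over number tested.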

Mus musculus [7] = experiment: Anticonvulsant activity in CF1 mouse assessed as protection against maximal electroshock-induced seizures at 100 mg/kg, ip after 0.5 hrs; format: functional, organism-based; parameters: dose 100 mg/kg; in short: as §1
Mus musculus [8] = experiment: Anticonvulsant activity in CF1 mouse assessed as protection against subcutaneous metrazole-induced seizures at 300 mg/kg, ip after 4 hrs; format: functional, organism-based; parameters: dose 300 mg/kg; in short: as §1
Mus musculus [9] = experiment: Anticonvulsant activity in CF1 mouse assessed as protection against maximal electroshock-induced seizures at 30 mg/kg, ip after 0.5 hrs; format: functional, organism-based; parameters: dose 30 mg/kg; in short: as §1
Mus musculus [10] = experiment: Anticonvulsant activity in CF1 mouse assessed as protection against maximal electroshock-induced seizures at 300 mg/kg, ip after 0.5 hrs; format: functional, organism-based; parameters: dose 300 mg/kg; in short: as §1
Mus musculus [11] = experiment: Anticonvulsant activity in CF1 mouse assessed as protection against maximal electroshock-induced seizures at 300 mg/kg, ip after 4 hrs; format: functional, organism-based; parameters: dose 300 mg/kg; in short: as §1
Mus musculus [12] = experiment: Anticonvulsant activity in CF1 mouse assessed as protection against subcutaneous metrazole-induced seizures at 100 mg/kg, ip after 4 hrs; format: functional, organism-based; parameters: dose 100 mg/kg; in short: as §1
Mus musculus [13] = experiment: Anticonvulsant activity in CF1 mouse assessed as protection against subcutaneous metrazole-induced seizures at 30 mg/kg, ip after 0.5 hrs; format: functional, organism-based; parameters: dose 30 mg/kg; in short: as §1
Mus musculus [14] = experiment: Anticonvulsant activity in CF1 mouse assessed as protection against subcutaneous metrazole-induced seizures at 300 mg/kg, ip after 0.5 hrs; format: functional, organism-based; parameters: dose 300 mg/kg; in short: as §1
Mus musculus [15] = experiment: Anticonvulsant activity in CF1 mouse assessed as protection against subcutaneous metrazole-induced seizures at 100 mg/kg, ip after 0.5 hrs; format: functional, organism-based; parameters: dose 100 mg/kg; in short: as §1
Mus musculus [16] = experiment: Anticonvulsant activity in CF1 mouse assessed as protection against maximal electroshock-induced seizures at 30 mg/kg, ip after 4 hrs; format: functional, organism-based; parameters: dose 30 mg/kg; in short: as §1
Rattus norvegicus [17] = experiment: Anticonvulsant activity in Sprague-Dawley rat assessed as protection against maximal electroshock-induced seizures at 30 mg/kg, po after 0.25 hrs; format: functional, organism-based; parameters: dose 30 mg/kg
In short: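 Rats dosed orally at 30 mg/kg and tested in MES at several time points after dosing. Protection means seizures were prevented. Result is recorded as number of animals protected over number tested.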

Mus musculus [18] = experiment: Anticonvulsant activity in CF1 mouse assessed as protection against maximal electroshock-induced seizures at 100 mg/kg, ip after 4 hrs; format: functional, organism-based; parameters: dose 100 mg/kg; in short: as §1
[19] = Displacement of [3H]CGP-12177 from beta1-adrenergic receptor in rat cerebral cortex after 60 mins by scintillation counting; format: tissue-based
In short: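 Radioligand binding on rat brain tissue membranes, run in 96-well format. Ki was calculated by the Cheng–Prusoff equation.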

SMILES	Ki [1]	inhibition (Rattus norvegicus [2])	Ki [3]	Ki [4]	Ki [5]	Ki [19]	Activity (Mus musculus [6])	Activity (Mus musculus [7])	Activity (Mus musculus [8])	Activity (Mus musculus [9])	Activity (Mus musculus [10])	Activity (Mus musculus [11])	Activity (Mus musculus [12])	Activity (Mus musculus [13])	Activity (Mus musculus [14])	Activity (Mus musculus [15])	Activity (Mus musculus [16])	Activity (Rattus norvegicus [17])	Activity (Mus musculus [18])
CN1CCN(Cc2cccc3c(=O)c4ccc(Cl)cc4oc23)CC1.Cl.Cl.Cl	19.5 µM	inactive	13.3 µM	10.5 µM	0.65 µM	–	–	–	–	–	–	–	–	–	–	–	–	–	–
COc1ccc2c(=O)c3cc(CN4CCN(c5ccccc5OC)CC4)ccc3oc2c1	–	–	–	–	–	–	inactive	inactive	inactive	inactive	inactive	inactive	inactive	inactive	inactive	inactive	inactive	–	inactive

Further lines, with some results ahead:

Ki [1]	inhibition (Rattus norvegicus [2])	Ki [3]	Ki [4]	Ki [5]	Ki [19]	SMILES	Activity (Mus musculus [6])	Activity (Mus musculus [7])	Activity (Mus musculus [8])	Activity (Mus musculus [9])	Activity (Mus musculus [10])	Activity (Mus musculus [11])	Activity (Mus musculus [12])	Activity (Mus musculus [13])	Activity (Mus musculus [14])	Activity (Mus musculus [15])	Activity (Mus musculus [16])	Activity (Rattus norvegicus [17])	Activity (Mus musculus [18])
–	inactive	–	–	–	–	COc1ccc2c(=O)c3cc(CN4CCN(Cc5ccccc5)CC4)ccc3oc2c1	inactive	inactive	inactive	inactive	inactive	Active	inactive	inactive	inactive	inactive	inactive	inactive	–
8.84 µM	–	1.67 µM	13.5 µM	0.31 µM	–	COc1ccc2c(=O)c3cc(CN4CCN(Cc5ccccc5)CC4)ccc3oc2c1.Cl.Cl	–	–	–	–	–	–	–	–	–	–	–	–	–
13.6 µM	–	0.429 µM	1.14 µM	0.38 µM	> 30 µM	COc1ccc2c(=O)c3cc(CN4CCN(c5ccccc5OC)CC4)ccc3oc2c1.Cl	–	–	–	–	–	–	–	–	–	–	–	–	–
